We go through five compounds from ChEMBL document CHEMBL1142796 (Bioorg Med Chem Lett, 2005).

For experiment [1], the target named is T1, Neuronal acetylcholine receptor; alpha4/beta2 (Rattus norvegicus, UniProt P09483+P12390). Nature of the experiment: Inhibition of [3H]nicotine binding to alpha4-beta2 nicotinic acetylcholine receptor of rat brain membrane.
Experiment [2] addresses Neuronal acetylcholine receptor; alpha3/beta4 (Rattus norvegicus) (UniProt P04757+P12392). Nature of the experiment: Maximal response against rat alpha3-beta4 nicotinic acetylcholine receptor. Type of experiment: protein-complex assay. In outline:
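Rat α3β4 expressed in Xenopus oocytes, two-electrode voltage clamp at −60 mV, perfused at 4 ml/min. Controls were 100 μM ACh applied for 8 s with 241 s washout, given as two controls, then drug, then a control. Peak current was normalized to the preceding ACh control and rescaled to the ACh maximum.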

Experiment [3] concerns the target Neuronal acetylcholine receptor; alpha4/beta2 (Rattus norvegicus) (UniProt P09483+P12390). Description: Maximal response against rat alpha4-beta2 nicotinic acetylcholine receptor. It counts as protein-complex assay. An outline of the steps:
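Rat α4β2 expressed in Xenopus oocytes, two-electrode voltage clamp at −60 mV, perfused at 4 ml/min. Controls were 10 μM ACh applied for 8 s with 241 s washout, given as two controls, then drug, then a control. Peak current was normalized to the preceding ACh control and rescaled to the ACh maximum.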

Experiment [4] deals with Neuronal acetylcholine receptor subunit alpha-7 (Rattus norvegicus) (UniProt Q05941). Nature of the experiment: Maximal response against rat alpha-7 nicotinic acetylcholine receptor. In outline:
(§1)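 Rat α7 expressed in Xenopus oocytes, two-electrode voltage clamp at −60 mV, perfused at 2 ml/min. Controls were 300 μM ACh applied for 12 s with 181 s washout, given as two controls, then drug, then a control. Net-charge responses were normalized to the preceding ACh control and rescaled to the ACh maximum.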

For experiment [5], the target named is T2, Neuronal acetylcholine receptor subunit alpha-7 (Rattus norvegicus, UniProt Q05941). Nature of the experiment: Effective concentration against rat alpha7 nicotinic acetylcholine receptor. In outline:
as §1

Experiment [6] has as its target Neuronal acetylcholine receptor; alpha3/beta4 (Rattus norvegicus, UniProt P04757+P12392). Nature of the experiment: Effective concentration against rat alpha3-beta4 nicotinic acetylcholine receptor. It counts as protein-complex assay. In outline: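 Rat α3β4 expressed in Xenopus oocytes, two-electrode voltage clamp at −60 mV, perfused at 4 ml/min. Peak current was normalized to the preceding ACh control and rescaled to the ACh maximum.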

Experiment [7] deals with T2, Neuronal acetylcholine receptor subunit alpha-7. Description: Effective concentration against rat alpha-7 nicotinic acetylcholine receptor. In outline:
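Rat α7 expressed in Xenopus oocytes, two-electrode voltage clamp at −60 mV, perfused at 2 ml/min. Net-charge responses were normalized to the preceding ACh control and rescaled to the ACh maximum.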

In experiment [8] the target is T1, Neuronal acetylcholine receptor; alpha4/beta2. Description: Effective concentration against rat alpha4-beta2 nicotinic acetylcholine receptor. It counts as protein-complex assay. An outline of the steps:
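Rat α4β2 expressed in Xenopus oocytes, two-electrode voltage clamp at −60 mV, perfused at 4 ml/min. Peak current was normalized to the preceding ACh control and rescaled to the ACh maximum.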

The target in experiment [9] is T2, Neuronal acetylcholine receptor subunit alpha-7. Nature of the experiment: Inhibition of [3H]-MLA binding to alpha-7 nicotinic acetylcholine receptor of rat brain membrane.
The target is the same in experiment [10]. Description: Inhibition of [3H]MLA binding to rat alpha7 nicotinic acetylcholine receptor.

T2 sequence (Q05941 whole entry): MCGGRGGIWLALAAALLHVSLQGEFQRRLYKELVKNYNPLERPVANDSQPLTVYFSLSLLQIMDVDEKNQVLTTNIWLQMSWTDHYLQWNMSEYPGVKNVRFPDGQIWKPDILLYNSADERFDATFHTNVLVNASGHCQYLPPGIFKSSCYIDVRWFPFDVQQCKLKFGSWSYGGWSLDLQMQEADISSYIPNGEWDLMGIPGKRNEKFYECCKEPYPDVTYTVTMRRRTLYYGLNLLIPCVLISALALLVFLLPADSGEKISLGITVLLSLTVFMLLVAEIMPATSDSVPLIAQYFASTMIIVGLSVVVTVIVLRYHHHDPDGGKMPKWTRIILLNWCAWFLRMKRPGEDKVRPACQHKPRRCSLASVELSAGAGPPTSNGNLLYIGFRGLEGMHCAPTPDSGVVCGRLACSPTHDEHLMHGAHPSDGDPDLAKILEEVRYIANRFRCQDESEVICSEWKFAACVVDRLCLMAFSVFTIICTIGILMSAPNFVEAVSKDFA
Chain of Neuronal acetylcholine receptor subunit alpha-7 (Rattus norvegicus) (Q05941 whole entry, the tested form may be a part): as the sequence (Q05941 whole entry) above
T1 sequence (P09483 whole entry): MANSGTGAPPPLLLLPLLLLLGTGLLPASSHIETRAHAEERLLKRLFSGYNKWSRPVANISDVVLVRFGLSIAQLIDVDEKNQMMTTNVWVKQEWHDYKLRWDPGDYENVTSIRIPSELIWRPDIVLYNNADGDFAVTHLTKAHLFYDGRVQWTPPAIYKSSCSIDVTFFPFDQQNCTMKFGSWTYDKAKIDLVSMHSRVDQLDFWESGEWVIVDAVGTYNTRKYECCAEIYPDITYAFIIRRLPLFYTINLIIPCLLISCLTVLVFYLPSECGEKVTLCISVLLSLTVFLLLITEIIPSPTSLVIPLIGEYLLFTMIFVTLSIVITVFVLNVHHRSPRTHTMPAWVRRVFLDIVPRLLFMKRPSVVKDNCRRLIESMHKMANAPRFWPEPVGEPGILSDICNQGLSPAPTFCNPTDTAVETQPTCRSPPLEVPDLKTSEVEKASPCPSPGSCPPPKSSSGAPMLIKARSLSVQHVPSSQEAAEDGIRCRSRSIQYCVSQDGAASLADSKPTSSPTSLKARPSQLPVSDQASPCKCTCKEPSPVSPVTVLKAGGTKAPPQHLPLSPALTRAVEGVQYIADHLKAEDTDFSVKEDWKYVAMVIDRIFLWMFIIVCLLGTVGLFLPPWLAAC
T1 sequence (P12390 whole entry): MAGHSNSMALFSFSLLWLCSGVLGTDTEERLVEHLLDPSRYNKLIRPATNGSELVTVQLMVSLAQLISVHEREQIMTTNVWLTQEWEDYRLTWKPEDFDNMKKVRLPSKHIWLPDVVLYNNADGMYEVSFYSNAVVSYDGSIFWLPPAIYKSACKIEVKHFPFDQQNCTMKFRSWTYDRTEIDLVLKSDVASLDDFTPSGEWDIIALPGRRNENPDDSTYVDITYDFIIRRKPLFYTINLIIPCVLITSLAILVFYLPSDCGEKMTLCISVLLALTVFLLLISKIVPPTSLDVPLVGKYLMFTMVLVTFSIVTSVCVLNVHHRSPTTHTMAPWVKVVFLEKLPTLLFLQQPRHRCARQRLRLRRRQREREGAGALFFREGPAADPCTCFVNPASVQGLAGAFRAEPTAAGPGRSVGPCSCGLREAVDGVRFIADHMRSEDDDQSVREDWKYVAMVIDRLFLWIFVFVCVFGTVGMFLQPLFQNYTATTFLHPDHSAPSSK
Chain of Neuronal acetylcholine receptor; alpha3/beta4 (P04757 whole entry, the tested form may be a part): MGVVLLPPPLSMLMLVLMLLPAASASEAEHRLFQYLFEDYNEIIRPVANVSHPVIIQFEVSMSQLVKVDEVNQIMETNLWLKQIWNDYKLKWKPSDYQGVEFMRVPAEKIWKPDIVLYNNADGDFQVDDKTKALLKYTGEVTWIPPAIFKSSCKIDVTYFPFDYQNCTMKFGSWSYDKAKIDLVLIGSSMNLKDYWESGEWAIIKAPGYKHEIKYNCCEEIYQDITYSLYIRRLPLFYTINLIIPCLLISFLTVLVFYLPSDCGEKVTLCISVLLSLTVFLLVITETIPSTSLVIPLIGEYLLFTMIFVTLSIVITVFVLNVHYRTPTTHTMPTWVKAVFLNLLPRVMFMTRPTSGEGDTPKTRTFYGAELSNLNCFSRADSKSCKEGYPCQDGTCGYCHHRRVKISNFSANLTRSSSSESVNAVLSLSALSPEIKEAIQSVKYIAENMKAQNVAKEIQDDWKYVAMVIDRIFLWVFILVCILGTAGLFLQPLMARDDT
Chain of Neuronal acetylcholine receptor; alpha3/beta4 (P12392 whole entry, the tested form may be a part): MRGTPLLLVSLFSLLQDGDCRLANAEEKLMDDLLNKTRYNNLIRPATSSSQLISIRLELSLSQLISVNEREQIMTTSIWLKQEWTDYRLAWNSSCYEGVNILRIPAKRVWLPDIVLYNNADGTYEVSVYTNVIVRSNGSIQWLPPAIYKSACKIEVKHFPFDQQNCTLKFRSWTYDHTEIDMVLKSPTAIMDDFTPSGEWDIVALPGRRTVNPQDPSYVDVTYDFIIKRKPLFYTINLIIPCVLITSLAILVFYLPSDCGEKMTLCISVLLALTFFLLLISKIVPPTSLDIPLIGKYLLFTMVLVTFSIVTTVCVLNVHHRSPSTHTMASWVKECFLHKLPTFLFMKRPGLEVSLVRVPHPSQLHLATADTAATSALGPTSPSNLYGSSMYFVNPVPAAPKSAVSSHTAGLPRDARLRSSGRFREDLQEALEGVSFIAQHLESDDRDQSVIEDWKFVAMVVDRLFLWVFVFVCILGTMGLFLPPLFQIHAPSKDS

Regarding `CN1CC[C@H]2CCc3ncccc3[C@H]21`, the Ki in experiment [1] came to 12.2 µM.
For the compound `CN1CCC[C@H]1c1cccnc1`, the Imax is 0.69 in experiment [2], 0.17 in experiment [3] and 0.6 in experiment [4].
Regarding `CN1CC[C@@H]2CCc3ccncc3[C@@H]21`, the affinity in [1] corresponds to a Ki of 0.4 µM. Besides, the EC50 in experiment [5] stood at 44 µM. This compound gave an Imax in [4] of 0.11.
Turning to `CN1CCC[C@H]1c1ccc[n+]([BH2-]C#N)c1`, the inhibition constant Ki in experiment [1] worked out at 0.041 µM; in experiment [9] it was 15.2 µM. In addition, the values for the Imax in [2], in experiment [3] and in experiment [4] were 0.06, 0.05 and 0.15, respectively. In addition, the EC50 in experiment [6] stood at 28 µM; in [7], 21 µM; in [8], 150 µM.
As for `CN1CC[C@@H]2CCc3cc[n+]([BH2-]C#N)cc3[C@@H]21`, the Ki amounted to 0.6 µM in experiment [1] and 2.4 µM in experiment [10]. Further, the concentration giving a half-maximal response (EC50) in experiment [7] stood at 20 µM. The compound further returned an Imax in experiment [4] of 0.26.
